Holding throughout (type): functional
For test [1], the target named is P2Y purinoceptor 1 (Meleagris gallopavo) (UniProt P49652). The test is described as follows: Measure of Agonist Potency at turkey Purinoceptor P2Y1 stably expressed in […] astrocytoma cell; NE means no effect at 100 uM.
In test [2] the target is T1, P2Y purinoceptor 6 (Homo sapiens, UniProt Q15077). The test is described as follows: Measure of Agonist Potency at human P2Y purinoceptor 6 (hP2Y6) stably expressed in […] astrocytoma cell; NE means no effect at 100 uM. The method in brief: (§1)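 1321N1 cells stably expressing the human receptor were labelled overnight with 1 μCi [³H]myo-inositol per well in inositol-free DMEM. [³H]inositol phosphate formation was then measured over 10 min at 37 °C with 10 mM LiCl. EC50 came from a four-parameter logistic fit of full concentration-effect curves, averaged over 3–8 independent curves.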
T1 sequence (Q15077 whole entry): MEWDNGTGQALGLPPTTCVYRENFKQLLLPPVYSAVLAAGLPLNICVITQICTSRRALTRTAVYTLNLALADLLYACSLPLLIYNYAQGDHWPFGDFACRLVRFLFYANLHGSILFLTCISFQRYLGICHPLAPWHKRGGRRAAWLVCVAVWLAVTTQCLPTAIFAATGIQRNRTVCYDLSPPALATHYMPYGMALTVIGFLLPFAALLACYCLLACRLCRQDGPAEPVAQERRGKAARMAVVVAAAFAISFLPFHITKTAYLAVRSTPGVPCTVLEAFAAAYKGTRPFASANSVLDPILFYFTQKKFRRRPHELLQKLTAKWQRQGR

Test [3] addresses T2, P2Y purinoceptor 4 (Homo sapiens, UniProt P51582). The test is described as follows: Measure of % Agonist Potency at human P2Y purinoceptor 4 (hP2Y4) stably expressed in […] astrocytoma cell at 10 uM.
Test [4] deals with T3, P2Y purinoceptor 11 (Homo sapiens) (UniProt Q96G91).
T3 sequence (whole entry): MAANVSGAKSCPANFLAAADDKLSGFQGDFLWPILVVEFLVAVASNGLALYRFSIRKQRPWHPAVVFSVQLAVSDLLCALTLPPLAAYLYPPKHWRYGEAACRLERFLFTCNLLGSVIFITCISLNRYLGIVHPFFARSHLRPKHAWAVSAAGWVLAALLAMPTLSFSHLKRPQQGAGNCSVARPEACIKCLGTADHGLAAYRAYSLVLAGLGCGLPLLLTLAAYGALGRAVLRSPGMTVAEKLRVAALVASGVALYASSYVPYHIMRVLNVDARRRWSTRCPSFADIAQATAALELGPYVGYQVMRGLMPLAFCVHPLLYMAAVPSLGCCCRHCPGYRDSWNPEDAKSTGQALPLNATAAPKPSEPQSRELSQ
The test is described as follows: Measure of Agonist Potency at human P2Y purinoceptor 11 (hP2Y11) stably expressed in […] astrocytoma cell at 10 uM.

Test [5] concerns the target P2Y purinoceptor 1 (Meleagris gallopavo, UniProt P49652). The test is described as follows: Measure of Agonist Potency at turkey Purinoceptor P2Y1 stably expressed in 131N1 astrocytoma cell.
The next test deals with P2Y purinoceptor 2 (Homo sapiens, UniProt P41231). The test is described as follows: Measure of Agonist Potency at human P2Y purinoceptor 2 (hP2Y2) stably expressed in […] astrocytoma cell. The method in brief: as §1
P2Y purinoceptor 2, sequence (P41231 whole entry): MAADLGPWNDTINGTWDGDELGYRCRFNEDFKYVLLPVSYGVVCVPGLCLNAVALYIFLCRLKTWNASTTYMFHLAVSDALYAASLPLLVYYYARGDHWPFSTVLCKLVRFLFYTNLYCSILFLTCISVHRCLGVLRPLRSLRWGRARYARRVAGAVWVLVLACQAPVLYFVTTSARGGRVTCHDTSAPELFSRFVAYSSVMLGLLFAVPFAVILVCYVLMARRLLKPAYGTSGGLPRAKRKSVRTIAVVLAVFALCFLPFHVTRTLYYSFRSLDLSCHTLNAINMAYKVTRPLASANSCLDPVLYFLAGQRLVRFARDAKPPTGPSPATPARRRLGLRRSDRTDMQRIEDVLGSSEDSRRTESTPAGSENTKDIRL
For test [6], the target named is T2, P2Y purinoceptor 4. The test is described as follows: Measure of Agonist Potency at human P2Y purinoceptor 4 (hP2Y4) stably expressed in 131N1 astrocytoma cell. The method in brief:
as §1

The target of test [7] is T3, P2Y purinoceptor 11 (Homo sapiens). As to the kind of experiment: Measure of Agonist Potency at human P2Y purinoceptor 11 (hP2Y11) stably expressed in […] astrocytoma cell at 10 uM; NE means no effect at 100 uM.
In test [8] the target is P2Y purinoceptor 1 (Homo sapiens, UniProt P47900). The test is described as follows: Measure of Agonist Potency at human P2Y purinoceptor 1 (hP2Y1) stably expressed in […] astrocytoma cell. The method in brief:
as §1

For test [9], the target named is T2, P2Y purinoceptor 4. As to the kind of experiment: Measure of Agonist Potency at human P2Y purinoceptor 4 (hP2Y4) stably expressed in […] astrocytoma cell; NE means no effect at 100 uM. The method in brief:
as §1

Test [10] concerns the target T1, P2Y purinoceptor 6. As to the kind of experiment: Measure of Agonist Potency at human P2Y purinoceptor 6 (hP2Y6) stably expressed in 131N1 astrocytoma cell. The method in brief: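 Human P2Y6 stably expressed in 1321N1 astrocytoma cells; cells labelled overnight with 1 μCi/well [³H]myo-inositol in inositol-free DMEM. [³H]inositol phosphate formation measured next day over 10 min at 37 °C with 10 mM LiCl. Full concentration-effect curves fitted by four-parameter logistic equation; EC50 averaged from 3–8 independent curves (mean ± SE).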

pEC50: −log10 of the molar value. Activity calls are given as the source filed them. The rule behind the calls is not given here.

T2 sequence (P51582 whole entry): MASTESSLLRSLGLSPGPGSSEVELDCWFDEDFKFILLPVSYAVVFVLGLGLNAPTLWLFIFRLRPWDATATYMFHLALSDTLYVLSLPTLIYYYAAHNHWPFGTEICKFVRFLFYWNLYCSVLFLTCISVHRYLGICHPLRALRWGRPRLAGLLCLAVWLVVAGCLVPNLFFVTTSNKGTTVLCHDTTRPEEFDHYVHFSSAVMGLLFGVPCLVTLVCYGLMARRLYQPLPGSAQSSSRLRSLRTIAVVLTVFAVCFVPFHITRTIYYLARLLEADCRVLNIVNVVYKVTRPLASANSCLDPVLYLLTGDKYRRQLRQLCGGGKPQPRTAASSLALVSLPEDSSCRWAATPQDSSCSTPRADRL
P2Y purinoceptor 1 (Meleagris gallopavo, UniProt P49652), sequence (P49652 whole entry): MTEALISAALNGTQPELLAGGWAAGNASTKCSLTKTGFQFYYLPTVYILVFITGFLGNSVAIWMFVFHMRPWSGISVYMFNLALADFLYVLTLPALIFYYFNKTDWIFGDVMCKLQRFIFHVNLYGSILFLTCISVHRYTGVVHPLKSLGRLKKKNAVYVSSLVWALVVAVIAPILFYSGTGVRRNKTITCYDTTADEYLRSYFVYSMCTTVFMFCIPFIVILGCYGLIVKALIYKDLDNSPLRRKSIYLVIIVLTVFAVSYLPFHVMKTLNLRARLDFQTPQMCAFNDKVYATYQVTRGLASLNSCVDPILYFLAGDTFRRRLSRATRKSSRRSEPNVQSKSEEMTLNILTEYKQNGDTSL
P2Y purinoceptor 1 (Meleagris gallopavo), sequence (P49652 whole entry): as above
P2Y purinoceptor 1 (Homo sapiens, UniProt P47900), sequence (P47900 whole entry): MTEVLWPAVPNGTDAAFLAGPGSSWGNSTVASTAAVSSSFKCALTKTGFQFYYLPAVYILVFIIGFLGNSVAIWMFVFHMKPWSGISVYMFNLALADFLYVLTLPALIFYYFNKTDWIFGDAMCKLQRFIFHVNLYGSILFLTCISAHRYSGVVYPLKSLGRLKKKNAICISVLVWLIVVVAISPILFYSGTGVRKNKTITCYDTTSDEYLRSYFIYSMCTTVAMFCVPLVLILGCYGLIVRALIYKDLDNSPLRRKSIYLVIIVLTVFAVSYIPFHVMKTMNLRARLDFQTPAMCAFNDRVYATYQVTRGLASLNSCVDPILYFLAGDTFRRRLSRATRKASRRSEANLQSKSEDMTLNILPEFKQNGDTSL

In the case of `Nc1ncnc2c1ncn2[C@@]12C[C@H]1[C@H](COP(=O)(O)O)[C@@H](O)[C@H]2O`, the NE result in test [1] is “inactive”.
As to `O=c1ccn(C2C(O)C(O)C3(COP(=O)(O)O)CC23)c(=O)[nH]1` (stereo unspecified), at P2Y purinoceptor 6 [2], the Agonist effect result is “inactive”.
Same read-out and setting: with `O=c1ccn(C2C(O)C(O)C3(COP(=O)(O)OP(=O)(O)O)CC23)c(=O)[nH]1` (stereo unspecified) the entry was “inactive”.
Still for that read-out and setting: with `O=c1ccn(C2O[C@H](COP(=O)(O)O)[C@@H](O)[C@@H]2O)c(=O)[nH]1` (stereo partly specified) the entry was “inactive”.
Regarding `Nc1ncnc2c1ncn2[C@H]1[C@H](O)[C@H](O)[C@]2(COP(=O)(O)OP(=O)(O)OP(=O)(O)O)C[C@H]12` (stereo in doubt; form 1), the Activity on P2Y purinoceptor 4 [3] came to 32%; in test [4], 34.5%. Also, the pEC50 at P2Y purinoceptor 1 [5] is 7.85; at P2Y purinoceptor 2 it was 7.04.
Regarding `Nc1ncnc2c1ncn2[C@@H]1O[C@H](COP(=O)(O)O)[C@@H](O)[C@H]1O` (stereo in doubt; form 1), the NE entry in test [1] is “inactive”.
In the case of `Nc1ncnc2c1ncn2[C@@H]1O[C@H](COP(=O)(O)O)[C@@H](O)[C@H]1O` (stereo in doubt; form 2), the NE result in test [1] was “inactive”.
For `O=c1ccn([C@H]2[C@H](O)[C@H](O)[C@]3(COP(=O)(O)OP(=O)(O)OP(=O)(O)O)C[C@H]23)c(=O)[nH]1` (stereo in doubt; form 2) [N-METHANOCARBA-UTP], the pEC50 is 7.07 on P2Y purinoceptor 4 [6] and 7.80 at P2Y purinoceptor 2. In addition, in test [7], the NE result is “inactive”. At P2Y purinoceptor 6 [2], the Agonist effect entry is “inactive”.
With `Nc1ncnc2c1ncn2[C@@H]1O[C@H](COP(=O)(O)O)[C@@H](O)[C@H]1O` (stereo in doubt; form 3) [ADENOSINE PHOSPHATE], the negative-log EC50 (pEC50) was 5.55 on P2Y purinoceptor 1 [5] and 5.82 on P2Y purinoceptor 1 [8].
As to `Nc1ncnc2c1ncn2[C@@H]1O[C@H](COP(=O)(O)O)[C@@H](O)[C@H]1O` (stereo in doubt; form 4), the NE result (at P2Y purinoceptor 4 [9]; in test [7]) was “inactive” in each case.
As for `Nc1ncnc2c1ncn2[C@@H]1O[C@H](COP(=O)(O)O)[C@@H](O)[C@H]1O` (stereo in doubt; form 4) [ADENOSINE PHOSPHATE], the pEC50 was 5.46 on P2Y purinoceptor 1 [5] and 5.14 on P2Y purinoceptor 1 [8].
Take `O=c1ccn([C@@H]2O[C@H](COP(=O)(O)OP(=O)(O)O)[C@@H](O)[C@H]2O)c(=O)[nH]1` [URIDINE_DIPHOSPHATE]: at P2Y purinoceptor 6 [10], the pEC50 was 7.82.

The term pEC50 denotes the negative decadic logarithm of the EC50, by convention in mol/L.

Source of the values: ChEMBL document CHEMBL1135398, “Methanocarba modification of uracil and adenine nucleotides: high potency of Northern ring conformation at P2Y1, P2Y2, P2Y4, and P2Y11 but not P2Y6 receptors” (J Med Chem, 2002).
